Measurements taken from ChEMBL document CHEMBL1125658, “Synthesis and properties of some peptide analogues of actinomycin D” (1991).
Values after ≈ are worked out from the molar mass of the structure shown. Starred links: 1 amine or outer side, 2 acyl side, 3 side chain; linkers in the order of their positions; H or OH if unused. Positions of bridges follow the written chain, without caps; N, C: chain ends. Non-standard residues stand in square brackets, D forms with d. Residues, ends and D or L forms follow the SMILES beside them. Chains are numbered I, II in the order given. Actinocin(1to9) = Cc1c2oc3c(C)ccc(C(=O)[*:2])c3nc-2c(C(=O)[*:1])c(N)c1=O; NMeV = CN[C@H](C(=O)O)C(C)C; Sar = CNCC(=O)O

Columns and labels:
Type in all cases: functional
Staphylococcus aureus = assay: Compound was tested for its antibacterial activity against Staphylococcus aureus
Method in brief: (§1)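 Overnight culture in trypticase soy broth at 37 °C, 0.1 mL subcultured into 50 mL fresh TSB and grown 8 h. Then 0.1 mL of the rapidly growing culture was diluted into a further 50 mL TSB. 0.1 mL of this dilution inoculated into 2 mL TSB per tube for MIC determination.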

Bacillus subtilis = assay: Compound was tested for its antibacterial activity against Bacillus subtilis; method in brief: as §1
Mus musculus = assay: Compound was tested in vivo for its antitumor activity against B16 melanocarcinoma in mice by determining its median survival time at dose of 0.256 mg/Kg

SMILES	MIC (Staphylococcus aureus)	MIC (Bacillus subtilis)	T/C (Mus musculus)
Cc1c2oc3c(C)ccc(C(=O)N[C@@H]4C(=O)N[C@H](C(C)C)C(=O)N5CCC[C@H]5C(=O)N(C)CC(=O)N(C)[C@@H](CC(C)C)C(=O)O[C@@H]4C)c3nc-2c(C(=O)N[C@@H]2C(=O)N[C@H](C(C)C)C(=O)N3CCC[C@H]3C(=O)N(C)CC(=O)N(C)[C@@H](CC(C)C)C(=O)O[C@@H]2C)c(N)c1=O	0.5 µg/mL (≈ 0.39 µM)	0.2 µg/mL (≈ 0.156 µM)	
Cc1c2oc3c(C)ccc(C(=O)N[C@@H]4C(=O)N[C@H](C(C)C)C(=O)N5CCC[C@H]5C(=O)N(C)CC(=O)N(C)[C@@H](C(C)C)C(=O)O[C@@H]4C)c3nc-2c(C(=O)N[C@@H]2C(=O)N[C@H](C(C)C)C(=O)N3CCC[C@H]3C(=O)N(C)CC(=O)N(C)[C@@H](C(C)C)C(=O)O[C@@H]2C)c(N)c1=O [DACTINOMYCIN] (I: T[dV]P[Sar][NMeV] / II: T[dV]P[Sar][NMeV]; ester I:1-I:C, II:1-II:C; linker I:N-II:N via Actinocin(1to9))	0.25 µg/mL (≈ 0.199 µM)	0.09 µg/mL (≈ 0.0717 µM)	165
